This note sets out measurements from ChEMBL document CHEMBL2424574, “Structure-activity relationships and pharmacophore model of a noncompetitive pyrazoline containing class of GluN2C/GluN2D selective antagonists” (J Med Chem, 2013).

One data set deals with Plasma. Briefly: Metabolic stability in rat plasma after 2 hrs. The class given is ADME, cell-free. Summed up: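 Stability followed in human, rat or mouse plasma over a 2-hour time course.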
The target of data set [1] is 5-hydroxytryptamine receptor 6 (Homo sapiens, UniProt P50406). Briefly: Inhibition of 5HT6 receptor (unknown origin). The method, boiled down:
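Radioligand panel screening was run through the NIMH Psychoactive Drug Screening Program with compounds at 5 µM.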

For data set [2], the target named is Glutamate receptor ionotropic, NMDA 2A (Rattus norvegicus, UniProt P35439+Q00959). Briefly: Negative allosteric modulation of recombinant rat GluN2A receptor expressed in Xenopus laevis oocytes by two-electrode voltage clamp method. Format: cell-based, Oocyte. The method, boiled down:
(§1)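 Two-electrode voltage clamp of Xenopus oocytes expressing rat GluN1 with GluN2A, 2B, 2C or 2D. Holding potential −40 mV in recording solution (mM: 90 NaCl, 1 KCl, 0.5 BaCl2, 0.005 EDTA, 10 HEPES, pH 7.4, 23 °C). Compounds diluted from 20 mM DMSO stocks to 0.05–0.1% final DMSO. IC50 from a Hill fit to the averaged composite concentration–response curve, 5–24 oocytes from 2–4 frogs.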

Data set [3] addresses Glutamate receptor ionotropic, NMDA 2B (Rattus norvegicus, UniProt P35439+Q00960). Briefly: Negative allosteric modulation of recombinant rat GluN2B receptor expressed in Xenopus laevis oocytes by two-electrode voltage clamp method. The class given is cell-based, Oocyte. Summed up: as §1
In data set [4] the target is Glutamate receptor ionotropic, NMDA 2C (Rattus norvegicus, UniProt P35439+Q00961). Briefly: Negative allosteric modulation of recombinant rat GluN2C receptor expressed in Xenopus laevis oocytes by two-electrode voltage clamp method. Format: cell-based, Oocyte. Summed up: as §1
Data set [5] addresses Glutamate receptor ionotropic, NMDA 2D (Rattus norvegicus, UniProt P35439+Q62645). Briefly: Negative allosteric modulation of recombinant rat GluN2D receptor expressed in Xenopus laevis oocytes by two-electrode voltage clamp method. The class given is cell-based, Oocyte. Summed up:
as §1

For data set [6], the target named is Glutamate receptor ionotropic, kainate 2 (Homo sapiens) (UniProt Q13002). Briefly: Inhibition of GluK2 receptor (unknown origin) expressed in Xenopus laevis oocytes assessed as inhibition of glutamate-induced current at 3 uM by two-electrode voltage clamp method; values are per cent of control. As to conditions: Oocyte.
Data set [7] concerns the target Glutamate receptor ionotropic, kainate 1 (Homo sapiens) (UniProt P39086). Briefly: Inhibition of GluK1 receptor (unknown origin) expressed in Xenopus laevis oocytes assessed as inhibition of glutamate-induced current at 3 uM by two-electrode voltage clamp method; values are per cent of control. The settings on record: Oocyte.
Data set [8] addresses Glutamate receptor 4 (Homo sapiens) (UniProt P48058). Briefly: Inhibition of GluA4 receptor (unknown origin) expressed in Xenopus laevis oocytes assessed as inhibition of glutamate-induced current at 3 uM by two-electrode voltage clamp method; values are per cent of control. As to conditions: Oocyte.
The target of data set [9] is Glutamate receptor 1 (Homo sapiens) (UniProt P42261). Briefly: Inhibition of GluA1 receptor (unknown origin) expressed in Xenopus laevis oocytes assessed as inhibition of glutamate-induced current at 3 uM by two-electrode voltage clamp method; values are per cent of control. The settings on record: Oocyte.
Data set [10] has as its target Ionotropic glutamate receptor kainate 2/5 (Homo sapiens) (UniProt Q16478+Q13002). Briefly: Inhibition of GluK2/GluK5 receptor (unknown origin) expressed in Xenopus laevis oocytes assessed as inhibition of AMPA-induced current at 3 uM by two-electrode voltage clamp method; values are per cent of control. As to conditions: Oocyte.
The target of data set [11] is P2X purinoceptor 2 (Homo sapiens) (UniProt Q9UBL9). Briefly: Inhibition of human purinergic receptor P2X subunit-2 expressed in Xenopus laevis oocytes assessed as inhibition of ATP-induced current at 3 uM by two-electrode voltage clamp method; values are per cent of control. The settings on record: Oocyte.
Data set [12] addresses 5-hydroxytryptamine receptor 3A (Homo sapiens) (UniProt P46098). Briefly: Inhibition of serotonin 5-HT3A receptor (unknown origin) expressed in Xenopus laevis oocytes assessed as inhibition of serotonin-induced current at 3 uM by two-electrode voltage clamp method; values are per cent of control. The settings on record: Oocyte.
For data set [13], the target named is Ionotropic glutamate receptor NMDA 1/2C (Homo sapiens) (UniProt Q05586+Q14957). Briefly: Inhibition of GluN1/GluN2C receptor (unknown origin) expressed in Xenopus laevis oocytes assessed as inhibition of glutamate/glycine-induced current at 3 uM by two-electrode voltage clamp method; values are per cent of control. As to conditions: Oocyte.
Data set [14] has as its target Glutamate NMDA receptor; GRIN1/GRIN2A (Homo sapiens) (UniProt Q05586+Q12879). Briefly: Inhibition of GluN1/GluN2A receptor (unknown origin) expressed in Xenopus laevis oocytes assessed as inhibition of glutamate/glycine-induced current at 3 uM by two-electrode voltage clamp method; values are per cent of control. As to conditions: Oocyte.
Data set [15] addresses Glycine receptor subunit alpha-1 (Homo sapiens) (UniProt P23415). Briefly: Inhibition of glycine receptor subunit alpha-1 (unknown origin) expressed in Xenopus laevis oocytes assessed as inhibition of glycine-induced current at 3 uM by two-electrode voltage clamp method; values are per cent of control. The settings on record: Oocyte.
Data set [16] concerns the target Neuronal acetylcholine receptor subunit alpha-7 (Homo sapiens) (UniProt P36544). Briefly: Inhibition of human nicotinic acetylcholine receptor subunit alpha-7 expressed in Xenopus laevis oocytes assessed as inhibition of acetylcholine-induced current at 3 uM by two-electrode voltage clamp method; values are per cent of control. The settings on record: Oocyte.
Data set [17] has as its target Neuronal acetylcholine receptor; alpha3/beta4 (Homo sapiens) (UniProt P30926+P32297). Briefly: Inhibition of human nicotinic acetylcholine receptor subunit alpha-3 beta-4 expressed in Xenopus laevis oocytes assessed as inhibition of acetylcholine-induced current at 3 uM by two-electrode voltage clamp method; values are per cent of control. The settings on record: Oocyte.

The target in data set [18] is Neuronal acetylcholine receptor; alpha4/beta2 (Homo sapiens) (UniProt P17787+P43681). Briefly: Inhibition of human nicotinic acetylcholine receptor subunit alpha-4 beta-2 expressed in Xenopus laevis oocytes assessed as inhibition of acetylcholine-induced current at 3 uM by two-electrode voltage clamp method; values are per cent of control. As to conditions: Oocyte.
A further data set concerns Oocyte. Briefly: Inhibition of gamma-aminobutyric acid receptor A […] (unknown origin) expressed in Xenopus laevis oocytes assessed as inhibition of GABA-induced current at 3 uM by two-electrode voltage clamp method; values are per cent of control. The settings on record: Homo sapiens.
Data set [19] addresses Nicotinic acetylcholine receptor alpha1/beta1/gamma/delta (Mus musculus) (UniProt P04756+P09690+P02716+P04760). Briefly: Inhibition of mouse nicotinic acetylcholine receptor subunit alpha1beta1gammadelta expressed in Xenopus laevis oocytes assessed as inhibition of acetylcholine-induced current at 3 uM by two-electrode voltage clamp method; values are per cent of control. As to conditions: Oocyte.

Molecules are shown by their SMILES.

Chain of Glutamate receptor ionotropic, NMDA 2C (Q00961 whole entry, one chain of several): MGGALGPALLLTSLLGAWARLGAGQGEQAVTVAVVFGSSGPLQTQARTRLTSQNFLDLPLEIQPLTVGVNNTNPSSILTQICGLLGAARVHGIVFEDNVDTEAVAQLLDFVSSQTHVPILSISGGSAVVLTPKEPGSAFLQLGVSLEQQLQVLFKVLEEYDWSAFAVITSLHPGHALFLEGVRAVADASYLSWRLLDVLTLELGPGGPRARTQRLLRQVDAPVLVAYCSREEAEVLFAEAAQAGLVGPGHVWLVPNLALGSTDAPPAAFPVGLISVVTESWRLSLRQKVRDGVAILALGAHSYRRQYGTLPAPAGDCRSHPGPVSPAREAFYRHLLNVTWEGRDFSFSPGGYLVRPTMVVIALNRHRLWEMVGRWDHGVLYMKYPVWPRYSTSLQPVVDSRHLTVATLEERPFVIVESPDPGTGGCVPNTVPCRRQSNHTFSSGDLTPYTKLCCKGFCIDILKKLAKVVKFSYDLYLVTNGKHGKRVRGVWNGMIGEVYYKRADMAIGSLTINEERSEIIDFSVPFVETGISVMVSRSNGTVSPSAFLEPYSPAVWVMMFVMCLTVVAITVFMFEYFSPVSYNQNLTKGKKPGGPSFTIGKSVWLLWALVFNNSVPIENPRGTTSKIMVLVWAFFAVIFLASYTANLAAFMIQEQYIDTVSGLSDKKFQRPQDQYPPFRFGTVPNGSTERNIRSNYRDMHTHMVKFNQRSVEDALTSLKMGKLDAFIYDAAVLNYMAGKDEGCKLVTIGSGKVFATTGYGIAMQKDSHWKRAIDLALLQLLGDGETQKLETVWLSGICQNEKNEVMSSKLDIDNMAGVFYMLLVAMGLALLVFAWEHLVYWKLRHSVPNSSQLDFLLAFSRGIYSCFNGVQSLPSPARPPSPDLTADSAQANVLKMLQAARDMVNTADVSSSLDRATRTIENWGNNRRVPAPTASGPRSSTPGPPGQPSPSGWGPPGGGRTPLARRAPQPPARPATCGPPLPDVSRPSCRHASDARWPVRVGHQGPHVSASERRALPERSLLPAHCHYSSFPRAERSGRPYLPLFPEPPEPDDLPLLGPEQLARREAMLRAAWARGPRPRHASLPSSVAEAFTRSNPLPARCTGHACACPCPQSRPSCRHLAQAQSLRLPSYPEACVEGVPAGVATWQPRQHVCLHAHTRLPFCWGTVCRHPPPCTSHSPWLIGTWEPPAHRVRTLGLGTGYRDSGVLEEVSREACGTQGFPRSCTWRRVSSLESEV
Chain of Glutamate receptor ionotropic, NMDA 2D (Q62645 whole entry, one chain of several): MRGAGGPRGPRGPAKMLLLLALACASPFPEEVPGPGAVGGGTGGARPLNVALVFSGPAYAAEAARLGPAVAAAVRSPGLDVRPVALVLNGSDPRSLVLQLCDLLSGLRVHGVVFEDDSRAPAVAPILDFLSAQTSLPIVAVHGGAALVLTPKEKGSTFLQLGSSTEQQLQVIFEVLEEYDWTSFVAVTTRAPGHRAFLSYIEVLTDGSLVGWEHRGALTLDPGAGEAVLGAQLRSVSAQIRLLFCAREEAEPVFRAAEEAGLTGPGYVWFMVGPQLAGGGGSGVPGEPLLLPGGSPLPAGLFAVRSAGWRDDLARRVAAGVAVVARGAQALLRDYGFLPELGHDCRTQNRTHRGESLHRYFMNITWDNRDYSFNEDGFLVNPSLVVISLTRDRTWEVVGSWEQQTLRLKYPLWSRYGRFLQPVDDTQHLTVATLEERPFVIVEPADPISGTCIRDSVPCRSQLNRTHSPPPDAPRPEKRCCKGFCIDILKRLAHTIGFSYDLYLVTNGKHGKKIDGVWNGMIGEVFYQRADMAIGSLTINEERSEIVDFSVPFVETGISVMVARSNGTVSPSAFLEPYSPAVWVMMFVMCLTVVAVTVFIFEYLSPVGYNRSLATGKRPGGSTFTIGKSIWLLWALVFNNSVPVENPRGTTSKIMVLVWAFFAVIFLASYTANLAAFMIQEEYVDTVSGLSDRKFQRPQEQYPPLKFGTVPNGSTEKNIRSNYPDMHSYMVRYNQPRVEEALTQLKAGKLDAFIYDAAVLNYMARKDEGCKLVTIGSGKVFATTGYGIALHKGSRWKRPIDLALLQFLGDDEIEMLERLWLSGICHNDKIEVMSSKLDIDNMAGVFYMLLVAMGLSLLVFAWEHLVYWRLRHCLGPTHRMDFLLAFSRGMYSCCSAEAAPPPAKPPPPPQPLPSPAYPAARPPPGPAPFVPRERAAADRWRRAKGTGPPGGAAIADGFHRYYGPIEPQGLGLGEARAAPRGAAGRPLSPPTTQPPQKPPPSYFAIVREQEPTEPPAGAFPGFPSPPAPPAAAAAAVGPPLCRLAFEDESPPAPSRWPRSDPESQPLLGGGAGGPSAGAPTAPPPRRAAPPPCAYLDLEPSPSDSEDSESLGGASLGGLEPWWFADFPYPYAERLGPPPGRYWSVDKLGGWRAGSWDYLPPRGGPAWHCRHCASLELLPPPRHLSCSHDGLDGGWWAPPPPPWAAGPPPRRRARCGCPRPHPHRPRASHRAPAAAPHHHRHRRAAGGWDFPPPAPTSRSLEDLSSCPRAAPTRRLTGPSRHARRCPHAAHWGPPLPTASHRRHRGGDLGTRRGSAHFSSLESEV
Chain of 5-hydroxytryptamine receptor 3A (Homo sapiens) (P46098 whole entry): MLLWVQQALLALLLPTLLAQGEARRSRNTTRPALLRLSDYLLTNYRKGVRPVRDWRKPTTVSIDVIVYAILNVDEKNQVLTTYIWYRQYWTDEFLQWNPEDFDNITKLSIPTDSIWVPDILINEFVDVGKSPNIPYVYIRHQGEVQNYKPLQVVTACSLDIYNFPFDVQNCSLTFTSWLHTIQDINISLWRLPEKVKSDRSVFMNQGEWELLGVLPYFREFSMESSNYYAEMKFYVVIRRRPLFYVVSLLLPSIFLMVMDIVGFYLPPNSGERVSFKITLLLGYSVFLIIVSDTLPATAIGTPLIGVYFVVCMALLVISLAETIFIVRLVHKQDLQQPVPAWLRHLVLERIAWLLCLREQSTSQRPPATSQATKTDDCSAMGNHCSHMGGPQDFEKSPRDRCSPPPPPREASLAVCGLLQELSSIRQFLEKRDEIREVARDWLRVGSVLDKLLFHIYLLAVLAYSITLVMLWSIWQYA
Chain of Neuronal acetylcholine receptor subunit alpha-7 (Homo sapiens) (P36544 whole entry): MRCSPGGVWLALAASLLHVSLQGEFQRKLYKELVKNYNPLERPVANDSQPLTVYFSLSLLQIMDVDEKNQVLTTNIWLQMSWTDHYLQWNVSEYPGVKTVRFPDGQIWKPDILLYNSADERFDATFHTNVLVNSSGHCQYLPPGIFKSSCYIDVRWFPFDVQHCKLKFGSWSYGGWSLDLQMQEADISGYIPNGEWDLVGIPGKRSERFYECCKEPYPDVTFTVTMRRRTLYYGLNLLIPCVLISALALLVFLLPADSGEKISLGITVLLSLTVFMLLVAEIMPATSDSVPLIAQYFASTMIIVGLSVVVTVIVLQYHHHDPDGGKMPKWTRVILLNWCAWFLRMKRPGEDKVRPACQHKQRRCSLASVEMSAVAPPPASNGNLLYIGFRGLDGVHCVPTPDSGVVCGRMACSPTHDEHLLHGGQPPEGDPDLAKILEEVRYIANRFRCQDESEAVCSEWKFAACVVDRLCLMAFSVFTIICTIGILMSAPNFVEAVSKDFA
Chain of Glutamate receptor 4 (Homo sapiens) (P48058 whole entry): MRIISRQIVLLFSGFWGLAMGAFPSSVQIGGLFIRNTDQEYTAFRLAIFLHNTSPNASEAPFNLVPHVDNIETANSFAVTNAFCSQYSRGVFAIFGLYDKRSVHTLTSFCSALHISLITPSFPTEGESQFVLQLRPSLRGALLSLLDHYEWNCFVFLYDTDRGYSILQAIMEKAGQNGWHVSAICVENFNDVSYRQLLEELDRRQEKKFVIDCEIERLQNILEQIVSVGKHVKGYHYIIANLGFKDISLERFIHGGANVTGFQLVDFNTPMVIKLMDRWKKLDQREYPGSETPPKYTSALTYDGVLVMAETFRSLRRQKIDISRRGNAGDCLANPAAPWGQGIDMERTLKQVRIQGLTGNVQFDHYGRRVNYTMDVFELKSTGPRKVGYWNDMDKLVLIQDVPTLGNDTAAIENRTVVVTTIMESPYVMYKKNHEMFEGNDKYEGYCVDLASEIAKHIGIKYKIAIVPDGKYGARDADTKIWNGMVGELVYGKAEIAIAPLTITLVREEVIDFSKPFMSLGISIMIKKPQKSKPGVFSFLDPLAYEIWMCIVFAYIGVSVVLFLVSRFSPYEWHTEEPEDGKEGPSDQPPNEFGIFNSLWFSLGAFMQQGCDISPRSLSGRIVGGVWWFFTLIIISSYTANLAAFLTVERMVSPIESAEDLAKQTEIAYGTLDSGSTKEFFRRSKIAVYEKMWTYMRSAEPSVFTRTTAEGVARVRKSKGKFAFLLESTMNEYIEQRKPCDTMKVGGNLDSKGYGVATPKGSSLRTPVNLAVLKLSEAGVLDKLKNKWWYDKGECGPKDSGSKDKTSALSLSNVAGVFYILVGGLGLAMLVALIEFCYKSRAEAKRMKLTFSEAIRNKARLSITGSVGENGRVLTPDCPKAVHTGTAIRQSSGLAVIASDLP
Chain of P2X purinoceptor 2 (Homo sapiens) (Q9UBL9 whole entry): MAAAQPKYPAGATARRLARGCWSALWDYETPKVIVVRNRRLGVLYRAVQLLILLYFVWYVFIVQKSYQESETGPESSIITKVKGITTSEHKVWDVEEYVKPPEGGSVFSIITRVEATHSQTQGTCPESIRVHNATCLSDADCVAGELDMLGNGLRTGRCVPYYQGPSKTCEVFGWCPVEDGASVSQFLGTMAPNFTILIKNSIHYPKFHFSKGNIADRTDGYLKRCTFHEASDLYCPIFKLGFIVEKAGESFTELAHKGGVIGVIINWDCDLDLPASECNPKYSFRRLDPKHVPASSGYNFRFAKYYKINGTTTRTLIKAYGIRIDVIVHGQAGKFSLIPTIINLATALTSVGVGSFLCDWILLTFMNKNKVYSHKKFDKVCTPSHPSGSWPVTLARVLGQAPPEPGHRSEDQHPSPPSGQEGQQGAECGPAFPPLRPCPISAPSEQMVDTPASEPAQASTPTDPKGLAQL

For the compound `O=C(O)/C=C/C(=O)N1N=C(c2c(-c3ccc(Br)cc3)c3ccccc3[nH]c2=O)CC1c1ccc(Cl)cc1` (racemic), the Stability entry with Plasma is reported as “Stable”. The Ki in data set [1] is over 10 µM. Also, the IC50 in [2] turned out to be 4.3 µM; in [3], 12 µM; in [4], 0.2 µM; in [5], 0.19 µM. Besides, the residual activity was 97% in data set [6]; 100% in data set [7]; 97% in [8]; 99% in [9]; 95% in data set [10]; 100% in [11]. The residual activity in [12] is 95%; in data set [13] it was 26%; in data set [14], 89%; in data set [15] it was 99%; in data set [16] it was 64%; in data set [17], 87%. The results for the residual activity (in data set [18]; with Oocyte; in data set [19]) were 82%, 95% and 98%, respectively.

On to `O=C(O)CCC(=O)N1N=C(c2c(-c3ccc(Cl)cc3)c3ccccc3[nH]c2=O)CC1c1ccc(Cl)cc1` (racemic), for which, in the data set with Plasma, the Stability result is listed as “Stable”. Also, the Ki in [1] was over 10 µM. Also, the IC50 in [2] came out at 21 µM; in data set [3], 22 µM; in [4] it was 0.77 µM; in [5], 0.44 µM. Further, the residual activity in data set [6] was 97%; in data set [7] it was 97%; in [8], 96%; in data set [9] it was 97%; in [10], 97%; in data set [11], 113%. For the same compound, the residual activity in data set [12] is 95%; in [13] it was 21%; in [14], 89%; in [15], 101%; in data set [16], 82%; in [17], 77%. Also, the residual activity in data set [18] was 79%; in the data set on Oocyte it was 97%; in data set [19], 94%.
